Reference: ChEMBL document CHEMBL4689842, “EUbOPEN Chemogenomics Library wave 1” (2021)

Tested on: Fibroblast
Test: Multiplex assay against human fibroblast
Type: toxicity, cell-based
Method in brief: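 Hoechst33342, BioTracker Green Microtubule Cytoskeleton Dye, MitoTracker Red and Annexin V Alexa Fluor 680 were added to live cells at seeding, and imaging on a CQ1 microscope at 37°C and 5% CO2 followed compound addition. Gating by CellPathfinder machine learning separated cells into Hoechst high-intensity objects or normal cells, then normal cells into healthy, pyknosed or fragmented nuclei, then pyknosed cells into mitotic or apoptotic. Per cents of healthy-nucleus cells are reported for the tubulin, mitochondrial-mass and membrane-permeability phenotypes.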

[1] = 12 h, 1 µM, compound concentration 1 uM, replicate 1
[2] = 12 h, 1 µM, compound concentration 1 uM, replicate 2
[3] = 12 h, 10 µM, compound concentration 10 uM, replicate 1
[4] = 12 h, 10 µM, compound concentration 10 uM, replicate 2
[5] = 24 h, 1 µM, compound concentration 1 uM, replicate 1
[6] = 24 h, 1 µM, compound concentration 1 uM, replicate 2
[7] = 24 h, 10 µM, compound concentration 10 uM, replicate 1
[8] = 24 h, 10 µM, compound concentration 10 uM, replicate 2

Q: What does the source list for `CC(C)CC(=O)Nc1[nH]nc2c1CN(C(=O)C1CCN(C)CC1)C2(C)C` [PHA-793887]?
A: Population Apoptotic (%) [1]: 81%; Population Fragmented Nuclei (%) [1]: 21%; Population Healthy Nuclei (%) [1]: 60%; Population Hoechst High Intensity Objects (%) [1]: 11%; Population Membrane Permeable-Phenotype (%) [1]: 4%; Population Mitochondria Different-Phenotype (%) [1]: 3%; Population Mitotic Cells (%) [1]: 18%; Population Normal (%) [1]: 88%; Population Pyknosed Nuclei (%) [1]: 18%; Population Tubulin-Different-Phenotype (%) [1]: 4%; Total Cell Count [1]: 233; Population Apoptotic (%) [2]: 50%; Population Fragmented Nuclei (%) [2]: 48%; Population Healthy Nuclei (%) [2]: 31%; Population Hoechst High Intensity Objects (%) [2]: 46%; Population Membrane Permeable-Phenotype (%) [2]: 22%; Population Mitochondria Different-Phenotype (%) [2]: 44%; Population Mitotic Cells (%) [2]: 50%; Population Normal (%) [2]: 53%; Population Pyknosed Nuclei (%) [2]: 20%; Population Tubulin-Different-Phenotype (%) [2]: 22%; Total Cell Count [2]: 54; Population Apoptotic (%) [3]: 73%; Population Fragmented Nuclei (%) [3]: 23%; Population Healthy Nuclei (%) [3]: 66%; Population Hoechst High Intensity Objects (%) [3]: 12%; Population Membrane Permeable-Phenotype (%) [3]: 4%; Population Mitochondria Different-Phenotype (%) [3]: 7%; Population Mitotic Cells (%) [3]: 26%; Population Normal (%) [3]: 87%; Population Pyknosed Nuclei (%) [3]: 10%; Population Tubulin-Different-Phenotype (%) [3]: 4%; Total Cell Count [3]: 277; Population Apoptotic (%) [4]: 33%; Population Fragmented Nuclei (%) [4]: 68%; Population Healthy Nuclei (%) [4]: 24%; Population Hoechst High Intensity Objects (%) [4]: 33%; Population Membrane Permeable-Phenotype (%) [4]: 20%; Population Mitochondria Different-Phenotype (%) [4]: 40%; Population Mitotic Cells (%) [4]: 66%; Population Normal (%) [4]: 66%; Population Pyknosed Nuclei (%) [4]: 7%; Population Tubulin-Different-Phenotype (%) [4]: 30%; Total Cell Count [4]: 62; Population Apoptotic (%) [5]: 71%; Population Fragmented Nuclei (%) [5]: 20%; Population Healthy Nuclei (%) [5]: 65%; Population Hoechst High Intensity Objects (%) [5]: 13%; Population Membrane Permeable-Phenotype (%) [5]: 6%; Population Mitochondria Different-Phenotype (%) [5]: 1%; Population Mitotic Cells (%) [5]: 28%; Population Normal (%) [5]: 86%; Population Tubulin-Different-Phenotype (%) [5]: 3%; Total Cell Count [5]: 225; Population Apoptotic (%) [6]: 66%; Population Fragmented Nuclei (%) [6]: 57%; Population Healthy Nuclei (%) [6]: 28%; Population Hoechst High Intensity Objects (%) [6]: 37%; Population Membrane Permeable-Phenotype (%) [6]: 16%; Population Mitochondria Different-Phenotype (%) [6]: 25%; Population Mitotic Cells (%) [6]: 33%; Population Normal (%) [6]: 62%; Population Pyknosed Nuclei (%) [6]: 14%; Population Tubulin-Different-Phenotype (%) [6]: 16%; Total Cell Count [6]: 67; Population Apoptotic (%) [7]: 61%; Population Fragmented Nuclei (%) [7]: 23%; Population Healthy Nuclei (%) [7]: 64%; Population Hoechst High Intensity Objects (%) [7]: 11%; Population Membrane Permeable-Phenotype (%) [7]: 3%; Population Mitochondria Different-Phenotype (%) [7]: 6%; Population Mitotic Cells (%) [7]: 38%; Population Normal (%) [7]: 88%; Population Pyknosed Nuclei (%) [7]: 12%; Population Tubulin-Different-Phenotype (%) [7]: 6%; Total Cell Count [7]: 284; Population Apoptotic (%) [8]: 100%; Population Fragmented Nuclei (%) [8]: 72%; Population Healthy Nuclei (%) [8]: 20%; Population Hoechst High Intensity Objects (%) [8]: 32%; Population Membrane Permeable-Phenotype (%) [8]: 0%; Population Mitochondria Different-Phenotype (%) [8]: 11%; Population Mitotic Cells (%) [8]: 0%; Population Normal (%) [8]: 67%; Population Pyknosed Nuclei (%) [8]: 6%; Population Tubulin-Different-Phenotype (%) [8]: 22%; Total Cell Count [8]: 64
